NPY-Y1 antag – NPY-Y1 receptor antagonists, primary screen, cell-based. Neuropeptide Y receptor type 1 (Homo sapiens), P25929. AID 1040, 2008. HEK293-CNG Y1 cells, membrane potential fluorescence; NPY at EC95, then isoproterenol. 200,000 tested, 1% active. inhibition, % at 3.6 µM;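 active = inhibition above the campaign mean inhibition of all tested compounds plus 3 SD, cut at about 20% in these data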;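 also: 0% = DMSO wells given NPY plus isoproterenol and 100% = isoproterenol alone without NPY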
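Material: HEK293 cells co-expressing NPY Y1 receptor and cyclic-nucleotide gated channel. Timing: compound incubation 1 h at room temperature, readout 45 min post-stimulation. Signal: fluorescence, membrane potential probe.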
NPY2 pot ag – NPY-Y2 potentiators or agonists, primary screen, cell-based; cells expressing NPY-Y2, potentiator/agonist read-out; activation, % at 3.6 µM; Neuropeptide Y receptor type 2 (Homo sapiens), P49146; 220,000 tested, 0.45% active; in the data active = activation above about 27%;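 also: cells stimulated with NPY near EC25 plus isoproterenol at EC100; 0% = vehicle plus submaximal agonist and 100% = vehicle plus saturating agonist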
EP2 mod – EP2 receptor modulators, cAMP readout, primary screen, cell-based, HTRF cAMP, PGE2 stimulation; Prostaglandin E2 receptor EP2 subtype (Homo sapiens), P43116; EP2-expressing cells, cAMP HTRF FRET, PGE2 co-stimulation; induction, % at 25 µM; 260,000 tested, 0.83% active; AID 940, 2007;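 active = compounds whose cAMP rise, as percent of the full-agonist control response, exceeds 60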;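 also: rat C6 glioma line stably carrying human EP2 under a CMV promoter; the protocol text gives 20 µM as final concentration; 100% = response of wells given 1 µM PGE2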
Target sequence (P43116 whole entry, looked up): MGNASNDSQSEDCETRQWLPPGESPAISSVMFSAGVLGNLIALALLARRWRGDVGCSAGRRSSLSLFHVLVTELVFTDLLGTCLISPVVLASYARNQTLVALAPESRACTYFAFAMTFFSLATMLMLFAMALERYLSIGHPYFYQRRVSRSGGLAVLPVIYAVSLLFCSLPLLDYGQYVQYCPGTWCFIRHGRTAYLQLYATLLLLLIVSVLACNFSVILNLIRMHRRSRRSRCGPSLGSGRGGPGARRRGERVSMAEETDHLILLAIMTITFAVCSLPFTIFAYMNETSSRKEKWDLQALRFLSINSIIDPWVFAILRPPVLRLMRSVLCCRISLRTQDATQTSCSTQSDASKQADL
NPY Y2 blocker – NPY-Y2 receptor antagonists, primary screen, cell-based; NPY-Y2 expressing cells, antagonist mode; 140,000 tested, 0.99% active; inhibition, % at 2.7 µM; Neuropeptide Y receptor type 2 (Homo sapiens), P49146; AID 793, 2007; in the data active = inhibition above about 17%;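 also: 0% = vehicle with agonist challenge and 100% = reference antagonist with challenge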
EP2 antag – human EP2 receptor antagonists, primary screen, TR-FRET cAMP, C6 glioma cells; C6 glioma cells expressing human EP2; cells stimulated with saturating PGE2; inhibition, % at 25 µM; 260,000 tested, 0.52% active;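 active = percent inhibition above 40 after rounding to a whole number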;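 also: rat C6 glioma host cells with rolipram phosphodiesterase inhibitor present; the protocol text gives 20 µM as final concentration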
NPY1 pot ag – NPY-Y1 receptor potentiators or agonists, primary screen, cell-based | 220,000 tested, 0.37% active | NPY-Y1 expressing cells, potentiator/agonist activation | activation, % at 3.6 µM | Neuropeptide Y receptor type 1 (Homo sapiens), P25929; in the data active = activation above about 33%, passing the limit was not always enough;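 also: cells stimulated with NPY at EC10 then isoproterenol at EC100; 0% = low agonist plus stimulus and 100% = saturating agonist plus stimulus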
NPY-Y1 confirm – NPY-Y1 potentiators or agonists, confirmation, cell-based; shares compounds with NPY1 pot ag; cell-based NPY-Y1 potentiator/agonist assay; activation, % at 3.6 µM; 280 tested, 20% active; AID 1546, 2009; in the data active = activation above about 45%;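 also: cells challenged with NPY at its EC10 plus isoproterenol stimulus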
NPY-Y2 counter – NPY-Y2 potentiators or agonists, counter-screen for NPY-Y1 potentiator project, cell-based, fluorescence; AID 1649, 2009; shares compounds with NPY1 pot ag; HEK293-CNG cells, membrane-potential fluorescence (FLIPR), 1536-well; 280 tested, 20% active; activation, % at 3.6 µM; in the data active = activation above about 33%
NPY-Y1 ag – NPY-Y1 direct agonists without NPY, confirmation, counter-screen for NPY-Y1 potentiator project, cell-based, fluorescence. 280 tested, 50% active. shares compounds with NPY1 pot ag. activation, % at 3.6 µM. HEK293 Y1-CNGC, membrane potential fluorescence, agonist mode;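 active = percent activation above the mean of DMSO-only control wells plus 3 SD of those wells, cut at about 18% in these data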;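 also: cells challenged with isoproterenol plus Ro 20-1724 with no NPY in test wells; Y1 agonism lowers isoproterenol-driven cAMP and reduces probe fluorescence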
NPY-Y2 ag – NPY-Y2 direct agonists without NPY, counter-screen for NPY-Y1 potentiator project, cell-based, fluorescence. shares compounds with NPY1 pot ag. HEK293 Y2-CNGC, membrane potential fluorescence, agonist mode. activation, % at 3.6 µM. 280 tested, 67% active. AID 1698, 2009;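 active = activation above the solvent-only control wells' mean plus 3 SD, cut at about 11% in these data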;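 also: 0% = DMSO with isoproterenol and 100% = 40 nM NPY maximal response; agonism lowers cAMP so well fluorescence drops in active wells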
CNGC inh 2 – CNGC cAMP sensor activity inhibitors, counter-screen for NPY-Y1 potentiator/agonist project, cell-based, HEK293-CNG parental, membrane potential fluorescence, Y1 set | shares compounds with NPY1 pot ag | isoproterenol cAMP | inhibition, % at 3.6 µM | 280 tested, 42% active | AID 1704, 2009;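 active = inhibition above the mean of stimulated solvent-only control wells plus 3 SD, cut at about 22% in these data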;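 also: 0% = isoproterenol-stimulated DMSO wells and 100% = unstimulated DMSO wells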
* hit, by the source's call; · = not tested or not shown. A selection: hits, their analogues and other compounds. The true share with any hit is near 2.8%.

SMILES	NPY-Y1 antag	NPY2 pot ag	EP2 mod	NPY Y2 blocker	EP2 antag	NPY1 pot ag	NPY-Y1 confirm	NPY-Y2 counter	NPY-Y1 ag	NPY-Y2 ag	CNGC inh 2
O=C(Nc1ccc(OC(F)F)c(Cl)c1)c1ccccn1	-2	-3	-43	·	5	39*	10	-4	-9	-10	1
CCC(CC)c1nn2c(N)c(/C=C3\C=Nc4ccccc43)c(=O)nc2s1	·	12	-33	·	4	73*	95*	82*	97*	85*	46*
COc1ccc(N(C)S(=O)(=O)c2cccc(C(=O)Nc3nnc(C4CC4)s3)c2)cc1	-3	6	-48	·	8	38*	44	30	41*	20*	40*
FC(F)Oc1ccc(-c2csc(=Nc3cccnc3)n2CC2CCCO2)cc1 (centres undefined)	9	-6	21	8	14	-3	·	·	·	·	·
CN(C)CCCNc1cc(C(C)(C)C)nc2c(-c3ccccc3)cnn12	·	27	5	·	10	55*	41	34*	25*	20*	35*
Cc1ccc(NC(=O)COC(=O)c2ccc([N+](=O)[O-])o2)cc1S(=O)(=O)N1CCCCC1	9	5	-70	·	8	41*	-7	-2	-14	-4	5
C=CCc1ccc(O)c(-c2cc(CC=C)ccc2O)c1	-8	15	32	·	6	33*	22	11	12	16*	21
C/C(=N\Nc1ccc(C(=O)c2c(C)cc3ccccn23)cc1[N+](=O)[O-])c1ccc(O)cc1	·	9	12	·	4	62*	9	10	6	12*	4
CSc1ccc(C2NC(=O)c3c(sc4c3CCN(C)C4)N2)cc1 (centres undefined)	3	8	-9	2	·	42*	4	0	-6	-3	3
O=C(O)/C=C/C(=O)N(Cc1ccccc1)Cc1ccco1	0	8	15	-1	6	18	·	·	·	·	·
COC(=O)c1cc(C(=O)c2ccc(Cl)cc2)n2c(=O)/c(=C\N(C)C)sc12	-9	16	-2	·	7	35*	14	12	19*	12*	11
CC(Oc1cc(C(F)(F)F)cc(C(F)(F)F)c1)C(=O)NC(N)=O (centres undefined)	-13	24	-6	3	20	49*	46*	29	34*	32*	36*
Cc1ccc(S(=O)(=O)Nc2nc3ccccc3nc2Nc2cccc(S(=O)(=O)N3CCCC3)c2)cc1	-14	18	-8	·	7	45*	74*	71*	67*	65*	44*
CCCC(c1nnnn1Cc1ccco1)N(Cc1ccccc1)Cc1cc2cc(C)c(C)cc2[nH]c1=O (centres undefined)	·	·	25	·	9	·	·	·	·	·	·
CC1CC(C)CN(CCCNC(=O)c2cc3c(=O)[nH]c4ccccc4c3n2C)C1 (centres undefined)	-5	21	-15	·	3	41*	20	20	26*	19*	9
Cc1cccc(C)c1Nc1c(-c2ccccn2)nc2ccccn12	-7	27	52	·	11	46*	48*	34*	39*	41*	31*
CC(C)C(c1nnnn1C1CCCC1)N(Cc1ccc(Cl)cc1)CC1CCCO1 (centres undefined)	·	·	7	·	8	·	·	·	·	·	·
O=C(N/N=C/c1ccccc1F)NC1CCCCC1	-4	5	54	2	3	7	·	·	·	·	·
O=S(=O)(c1ccc(Cl)c(F)c1)N1CCC(c2nc3ccccc3s2)CC1	·	·	-21	·	8	·	·	·	·	·	·
COc1ccc(-c2cc(C(=O)OCC(C)=O)c3ccccc3n2)cc1	·	·	11	·	12	·	·	·	·	·	·
Cc1ccc2nsnc2c1S(=O)(=O)N(Cc1cc2cccc(C)c2[nH]c1=O)C1CCCC1	·	·	31	·	6	·	·	·	·	·	·
CCc1ccc(NC(=O)C(C)OC(=O)c2ccc(NS(=O)(=O)c3ccc(C)c([N+](=O)[O-])c3)cc2)cc1 (centres undefined)	-12	19	14	-3	1	42*	24	10	16	12*	23*
CN(C)C(=O)CNc1n[nH]c(=S)[nH]c1=O	·	-6	-4	·	28	4	·	·	·	·	·
CCCn1c(=O)c(C(=O)Nc2nc(C)cs2)c(O)c2ccccc21	·	·	-8	·	4	·	·	·	·	·	·
CC1N(C)c2cc(NC(=O)c3ccco3)c(P(=O)(Nc3ccc([N+](=O)[O-])cc3)N3CCOCC3)cc2C1(C)C (centres undefined)	-9	22	-21	·	6	37*	37	25	17	29*	24*
CC(C)c1ccc2[nH]c(O)c(N=NC(=O)c3cccc(S(=O)(=O)Nc4cccc(Cl)c4)c3)c2c1	·	-8	17	·	4	50*	29	23	24*	28*	20
COc1ccc2nc(NC(=O)CN3CCC(NC(=O)Nc4ccc(F)cc4)CC3)sc2c1	·	·	-27	·	11	·	·	·	·	·	·
COc1ccc(Cl)cc1NC(=O)CSc1ncnc2sc(C)c(C)c12	·	·	10	·	8	·	·	·	·	·	·
Cc1ccc(/C=C/c2nnc(-c3cccc(C)c3)o2)cc1	9	3	31	4	6	-9	·	·	·	·	·
